Key:
Type in all cases: functional
K562 = assay: Growth inhibition of human K562 cells incubated for 48 hrs by sulforhodamine B assay; details: K562, 48 h
In short: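 NCI-60 five-dose SRB assay in RPMI 1640 with 5% FBS, 37 °C, 5% CO2. Compound given at five tenfold dilutions, 0.01–100 µM, for 48 h. Adherent cells fixed with TCA, suspension cells with 16% final TCA. Bound SRB read at 515 nm and growth calculated against time-zero and untreated controls. GI50 taken from dose–response curves as the concentration giving a 50% decrease in net cell growth.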

HCT-15 = assay: Growth inhibition of human HCT15 cells incubated for 48 hrs by sulforhodamine B assay; details: HCT-15, 48 h
In short: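 NCI-60 five-dose mode: five tenfold dilutions (0.01, 0.1, 1, 10, 100 µM) are applied for 48 h to cells in RPMI 1640 with 5% FBS at 37 °C. Endpoint is TCA fixation with sulforhodamine B read at 515 nm. % growth comes from the 0 h and control absorbances. GI50 is the concentration giving a 50% reduction in net cell growth.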

SF-539 = assay: Growth inhibition of human SF539 cells incubated for 48 hrs by sulforhodamine B assay; details: SF-539, 48 h
In short: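 NCI-60 five-dose SRB assay. Cells were exposed for 48 h to tenfold dilutions of 0.01, 0.1, 1, 10 and 100 µM, in RPMI 1640 with 5% FBS. Plates fixed with TCA at the time of drug addition served as the time-zero reference. GI50 is the concentration giving a 50% reduction in net growth. TGI is total growth inhibition. LC50 is a net 50% loss of the initial cells.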

SN12C = assay: Growth inhibition of human SN12C cells incubated for 48 hrs by sulforhodamine B assay
In short: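 NCI-60 five-dose assay, SRB end-point, same culture conditions. Compound is tested at tenfold dilutions of 0.01, 0.1, 1, 10 and 100 µM for 48 h at 37 °C, with DMSO/PBS vehicle controls. Percentage growth at each concentration is taken against untreated cells and a time-zero plate. GI50 is 50% net growth decrease, TGI is total growth inhibition, and LC50 is 50% loss of initial cells.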

SNB-75 = assay: Induction of apoptosis in human SNB75 cells assessed as early apoptotic cells at 2 uM incubated for 24 hrs by annexin V FITC and propidium iodide based flow cytometry (reference value: 0.82 %)
SF-268 [1] = assay: Growth inhibition of human SF268 cells assessed as cell viability at 100 uM incubated for 48 hrs by sulforhodamine B assay; details: SF-268, 48 h, read-out: Activity
OVCAR-5 = assay: Growth inhibition of human OVCAR5 cells assessed as cell viability at 1 uM incubated for 48 hrs by sulforhodamine B assay; details: OVCAR-5, 48 h, read-out: Activity
SR = assay: Growth inhibition of human SR cells assessed as cell viability at 1 uM incubated for 48 hrs by sulforhodamine B assay; details: read-out: Activity
T47D = assay: Growth inhibition of human T47D cells assessed as cell viability at 0.001 uM incubated for 48 hrs by sulforhodamine B assay relative to control; details: read-out: Activity
ACHN = assay: Growth inhibition of human ACHN cells assessed as cell viability at 0.001 uM incubated for 48 hrs by sulforhodamine B assay relative to control; details: read-out: Activity
A498 = assay: Growth inhibition of human A498 cells assessed as cell viability at 0.001 uM incubated for 48 hrs by sulforhodamine B assay relative to control; details: A498, 48 h, read-out: Activity
SF-268 [2] = assay: Growth inhibition of human SF268 cells assessed as cell viability at 0.001 uM incubated for 48 hrs by sulforhodamine B assay relative to control; details: SF-268, 48 h, read-out: Activity
HL-60(TB) = assay: Growth inhibition of human HL-60(TB) cells assessed as cell viability at 0.001 uM incubated for 48 hrs by sulforhodamine B assay relative to control; details: HL-60, 48 h, read-out: Activity
SK-OV-3 = assay: Growth inhibition of human SKOV3 cells assessed as cell viability at 100 uM incubated for 48 hrs by sulforhodamine B assay; details: SK-OV-3, 48 h, read-out: Activity
DU-145 = assay: Growth inhibition of human DU145 cells assessed as cell viability at 100 uM incubated for 48 hrs by sulforhodamine B assay; details: DU-145, 48 h, read-out: Activity
BT-549 = assay: Growth inhibition of human BT549 cells assessed as cell viability at 100 uM incubated for 48 hrs by sulforhodamine B assay; details: BT-549, 48 h, read-out: Activity
[3] = read-out: LC50 (the source's name)
[4] = read-out: pLC50 (the source's name) (converted)

With `CC1=C(C(=O)OCc2ccccc2)C(c2ccc3c(c2)OCO3)n2c(nc3ccccc32)N1` (racemic) the GI50 (K562; read-out: GI50) was 0.34 µM, the CC50 (K562; [3]) was greater than 100 µM and the TGI (K562; read-out: TGI) was greater than 100 µM. It also gave a GI50 (K562; read-out: pGI50 (converted)) of 0.347 µM, a CC50 (K562; [4]) greater than 100 µM and a TGI (K562; read-out: pTGI) greater than 100 µM. For the same compound, the GI50 (HCT-15; read-out: GI50) was 0.37 µM, the LC50 (concentration causing 50% net cell kill) (HCT-15; read-out: LC50) was greater than 100 µM and the TGI (HCT-15; read-out: TGI) was greater than 100 µM. For the same compound, the GI50 (HCT-15; read-out: pGI50 (converted)) was 0.372 µM, the LC50 (concentration causing 50% net cell kill) (HCT-15; read-out: pLC50 (converted)) was greater than 100 µM and the TGI (HCT-15; read-out: pTGI) was greater than 100 µM. The GI50 (SF-539; read-out: GI50) was 0.34 µM, the LC50 (SF-539; read-out: LC50) was greater than 100 µM and the TGI (SF-539; read-out: TGI) was greater than 100 µM. The GI50 (SF-539; read-out: pGI50 (converted)) was 0.339 µM, the LC50 (SF-539; read-out: pLC50 (converted)) was greater than 100 µM and the TGI (SF-539; read-out: pTGI) was greater than 100 µM. The CC50 (SN12C; [3]) was greater than 100 µM, the TGI (SN12C; read-out: TGI) was greater than 100 µM and the CC50 (SN12C; [4]) was greater than 100 µM. It also gave a TGI (SN12C; read-out: pTGI) greater than 100 µM, an Activity (SNB-75) of 7.65% and a viability at 100 µM (SF-268 [1]) of 9%. The viability at 1 µM (OVCAR-5) was 52%, the viability at 1 µM (SR) was 52% and the viability at 0.001 µM (T47D) was 82%. For the same compound, the viability at 0.001 µM (ACHN) was 99%, the viability at 0.001 µM (A498) was 81% and the viability at 0.001 µM (SF-268 [2]) was 91%. For the same compound, the viability at 0.001 µM (HL-60(TB)) was 95%, the viability at 100 µM (SK-OV-3) was 42% and the viability at 100 µM (DU-145) was 41%. For the same compound, the viability at 100 µM (BT-549) was 35%.
